Test results published in ChEMBL document CHEMBL2424551, “Synthesis, in vitro evaluation and molecular modelling of naphthalimide analogue as anticancer agents” (2013).
The source made the active and inactive calls. No cut-off for these calls is given here.

How the values were obtained:
Format in all cases: functional
[1] = system: MOLT-4; assay: Growth inhibition of human MOLT4 cells at 10 uM after 48 hrs by SRB assay; conditions: for inhibition of growth at 10 µM: MOLT-4, 48 h, read-out: GI
How it was run: (§1)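 Cells grown in RPMI 1640 with 5% FBS and 2 mM L-glutamine, plated at 5000–40,000 cells/well by doubling time and preincubated 24 h (37 °C, 5% CO2); a time-zero plate is TCA-fixed. Single dose added, then 48 h incubation. Fixed with cold TCA, stained with 0.4% SRB, dye solubilized in 10 mM Tris base, absorbance at 515 nm; percent growth vs time-zero and untreated control.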

[2] = system: A549; assay: Growth inhibition of human A549 cells at 10 uM after 48 hrs by SRB assay; conditions: A549, 48 h, read-out: GI; how it was run: as §1
[3] = system: HCT-15; assay: Growth inhibition of human HCT15 cells at 10 uM after 48 hrs by SRB assay; conditions: HCT-15, 48 h, read-out: GI; how it was run: as §1
[4] = system: PC-3; assay: Growth inhibition of human PC3 cells at 10 uM after 48 hrs by SRB assay; conditions: PC-3, 48 h, read-out: GI; how it was run: as §1
[5] = Cytotoxicity against human CNS cancer cells after 48 hrs by SRB assay; conditions: Cancer cell lines
How it was run: (§2)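 Five-concentration screen (10-fold or ½-log serial dilutions) on the 60-line panel. Cells grown in RPMI 1640 with 5% FBS and 2 mM L-glutamine, plated at 5000–40,000/well by doubling time, preincubated 24 h at 37 °C, 5% CO2, then exposed 48 h. Time-zero plates TCA-fixed. SRB stain, Tris-solubilized, A515. GI50, TGI and LC50 derived from Tz, C and Ti.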

[6] = system: OVCAR-8; assay: Growth inhibition of human OVCAR8 cells at 10 uM after 48 hrs by SRB assay; conditions: OVCAR-8, 48 h, read-out: GI; how it was run: as §1
[7] = system: SK-MEL-2; assay: Growth inhibition of human SK-MEL-2 cells at 10 uM after 48 hrs by SRB assay; conditions: SK-MEL-2, 48 h, read-out: GI; how it was run: as §1
[8] = system: HOP-62; assay: Growth inhibition of human HOP62 cells at 10 uM after 48 hrs by SRB assay; conditions: HOP-62, 48 h, read-out: GI; how it was run: as §1
[9] = system: NCI-H522; assay: Growth inhibition of human NCI-H522 cells at 10 uM after 48 hrs by SRB assay; conditions: NCI-H522, 48 h, read-out: GI; how it was run: as §1
[10] = Cytotoxicity against human prostate cancer cells after 48 hrs by SRB assay; conditions: Cancer cell lines; how it was run: as §2
[11] = system: DU-145; assay: Growth inhibition of human DU145 cells at 10 uM after 48 hrs by SRB assay; conditions: DU-145, 48 h, read-out: GI; how it was run: as §1
[12] = system: 786-0; assay: Growth inhibition of human 786-0 cells at 10 uM after 48 hrs by SRB assay; conditions: 786-0, 48 h, read-out: GI; how it was run: as §1
[13] = system: SNB-19; assay: Growth inhibition of human SNB19 cells at 10 uM after 48 hrs by SRB assay; conditions: SNB-19, 48 h, read-out: GI
How it was run: (§3)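 NCI 60-cell-line screen with a single 10 µM dose. Cells are grown in RPMI 1640 with 5% FBS and 2 mM L-glutamine, plated at 5000–40,000 cells/well according to doubling time, and preincubated 24 h at 37 °C, 5% CO2; time-zero plates are TCA-fixed at that point. Drug exposure is 48 h. Adherent cells are fixed with cold TCA, stained with 0.4% SRB in 1% acetic acid and read at 515 nm. Percent growth is calculated relative to time-zero and untreated controls and reported as GI%.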

[14] = system: NCI-H226; assay: Growth inhibition of human NCI-H226 cells at 10 uM after 48 hrs by SRB assay; conditions: NCI-H226, 48 h, read-out: GI; how it was run: as §1
[15] = system: OVCAR-3; assay: Growth inhibition of human OVCAR3 cells at 10 uM after 48 hrs by SRB assay; conditions: OVCAR-3, 48 h, read-out: GI; how it was run: as §1
[16] = Cytotoxicity against human renal cancer cells after 48 hrs by SRB assay; conditions: Cancer cell lines; how it was run: as §2
[17] = system: SK-MEL-5; assay: Growth inhibition of human SK-MEL-5 cells at 10 uM after 48 hrs by SRB assay; conditions: SK-MEL-5, 48 h, read-out: GI; how it was run: as §1
[18] = system: Malme-3M; assay: Growth inhibition of human MALME-3M cells at 10 uM after 48 hrs by SRB assay; conditions: read-out: GI; how it was run: as §1
[19] = Growth inhibition of human NCI-ADR-RES cells at 10 uM after 48 hrs by SRB assay; conditions: read-out: GI; how it was run: as §1
[20] = system: RPMI-8226; assay: Growth inhibition of human RPMI8226 cells at 10 uM after 48 hrs by SRB assay; conditions: RPMI-8226, 48 h, read-out: GI; how it was run: as §1
[21] = Cytotoxicity against human breast cancer cells after 48 hrs by SRB assay; conditions: Cancer cell lines; how it was run: as §2
[22] = system: SF-268; assay: Growth inhibition of human SF268 cells at 10 uM after 48 hrs by SRB assay; conditions: SF-268, 48 h, read-out: GI; how it was run: as §1
[23] = Cytotoxicity against human leukemia cells after 48 hrs by SRB assay; conditions: Leukemia cell; how it was run: as §2
[24] = Cytotoxicity against human ovarian cancer cells after 48 hrs by SRB assay; conditions: Cancer cell lines; how it was run: as §2
[25] = system: SW-620; assay: Growth inhibition of human SW620 cells at 10 uM after 48 hrs by SRB assay; conditions: SW-620, 48 h, read-out: GI; how it was run: as §3
[26] = system: T47D; assay: Growth inhibition of human T47D cells at 10 uM after 48 hrs by SRB assay; conditions: read-out: GI; how it was run: as §3
[27] = system: UO-31; assay: Growth inhibition of human UO31 cells at 10 uM after 48 hrs by SRB assay; conditions: UO-31, 48 h, read-out: GI; how it was run: as §3
[28] = system: TK-10; assay: Growth inhibition of human TK10 cells at 10 uM after 48 hrs by SRB assay; conditions: TK-10, 48 h, read-out: GI; how it was run: as §3
[29] = system: KM12; assay: Growth inhibition of human KM12 cells at 10 uM after 48 hrs by SRB assay; conditions: KM12, 48 h, read-out: GI; how it was run: as §1
[30] = Cytotoxicity against human non-small cell lung cancer cells after 48 hrs by SRB assay; conditions: Cancer cell lines; how it was run: as §2
[31] = Cytotoxicity against human colon cancer cells after 48 hrs by SRB assay; conditions: Cancer cell lines; how it was run: as §2
[32] = system: OVCAR-5; assay: Growth inhibition of human OVCAR5 cells at 10 uM after 48 hrs by SRB assay; conditions: OVCAR-5, 48 h, read-out: GI; how it was run: as §1
[33] = system: MDA-MB-468; assay: Growth inhibition of human MDA-MB-468 cells at 10 uM after 48 hrs by SRB assay; conditions: for inhibition of growth at 10 µM: MDA-MB-468, 48 h, read-out: GI; how it was run: as §1
[34] = Growth inhibition of human EKVX cells at 10 uM after 48 hrs by SRB assay; conditions: read-out: GI; how it was run: as §1
[35] = read-out: LC50 (the source's name)

For Nc1ccc(Sc2ccc3c4c2cccc4c(=O)n2c4ccccc4nc32)cc1, the “growth inhibition (GI)” value [1] was “Active”, the inhibition of growth at 10 µM [2] was 79.4% and the inhibition of growth at 10 µM [3] was 59.5%. It also gave an inhibition of growth at 10 µM [4] of 49.6%, a GI50 [5] of 4.09 µM and a TGI [5] of 45.4 µM. The CC50 [5, 35] was 94 µM, the inhibition of growth at 10 µM [6] was 50% and the inhibition of growth at 10 µM [7] was under 20%. The inhibition of growth at 10 µM [8] was 48.8%, the inhibition of growth at 10 µM [9] was 40% and the GI50 [10] was 3.23 µM. For the same molecule, the TGI [10] was 17.9 µM, the inhibition of growth at 10 µM [11] was 60.7% and the inhibition of growth at 10 µM [12] was 62.7%. For the same molecule, the inhibition of growth at 10 µM [13] was 53.7%, the inhibition of growth at 10 µM [14] was 59.4% and the inhibition of growth at 10 µM [15] was 22.2%. For the same molecule, the GI50 [16] was 3.3 µM, the TGI [16] was 15.4 µM and the CC50 [16, 35] was 88.9 µM. It also gave an inhibition of growth at 10 µM [17] of 60.6%, an inhibition of growth at 10 µM [18] of 66% and an inhibition of growth at 10 µM [19] of 43.4%. It also gave an inhibition of growth at 10 µM [20] of 50%, a GI50 [21] of 5.2 µM and a TGI [21] of 46 µM. The CC50 [21, 35] was over 100 µM, the inhibition of growth at 10 µM [22] was 40.6% and the GI50 [23] was 2.9 µM. For the same molecule, the TGI [23] was 44.5 µM, the CC50 [23, 35] was over 100 µM and the GI50 [24] was 6.97 µM. It also gave a TGI [24] of 37.4 µM, a CC50 [24, 35] of 97.9 µM and an inhibition of growth at 10 µM [25] of 53.8%. The inhibition of growth at 10 µM [26] was 60.4%, the inhibition of growth at 10 µM [27] was 90.7% and the inhibition of growth at 10 µM [28] was 21.4%. For the same molecule, the inhibition of growth at 10 µM [29] was 26.4%, the GI50 [30] was 3.94 µM and the TGI [30] was 32.5 µM. The GI50 [31] was 6.58 µM, the TGI [31] was 60.8 µM and the CC50 [31, 35] was 98.8 µM. It also gave an inhibition of growth at 10 µM [32] of under 20% and an inhibition of growth at 10 µM [33] of 56.5%.
With O=c1c2cccc3c(N4CCOCC4)ccc(c32)c2nc3ccccc3n12 the inhibition of growth at 10 µM [1] was under 20%, the inhibition of growth at 10 µM [2] was under 20% and the inhibition of growth at 10 µM [3] was under 20%. For the same molecule, the inhibition of growth at 10 µM [4] was under 20%, the inhibition of growth at 10 µM [6] was under 20% and the inhibition of growth at 10 µM [7] was under 20%. It also gave an inhibition of growth at 10 µM [8] of under 20%, an inhibition of growth at 10 µM [9] of under 20% and an inhibition of growth at 10 µM [11] of under 20%. The inhibition of growth at 10 µM [12] was under 20%, the inhibition of growth at 10 µM [13] was under 20% and the inhibition of growth at 10 µM [14] was under 20%. The inhibition of growth at 10 µM [15] was under 20%, the inhibition of growth at 10 µM [17] was 26.6% and the inhibition of growth at 10 µM [18] was under 20%. The inhibition of growth at 10 µM [19] was under 20%, the inhibition of growth at 10 µM [20] was under 20% and the inhibition of growth at 10 µM [22] was under 20%. For the same molecule, the inhibition of growth at 10 µM [25] was under 20%, the inhibition of growth at 10 µM [26] was 61.9% and the inhibition of growth at 10 µM [27] was 34.1%. The inhibition of growth at 10 µM [28] was 28.2%, the inhibition of growth at 10 µM [29] was 21.9% and the inhibition of growth at 10 µM [34] was 61.7%. The inhibition of growth at 10 µM [32] was under 20% and the “growth inhibition (GI)” value [33] was “Active”.
With O=c1c2cccc3c(N4CCCC4)ccc(c32)c2nc3ccccc3n12 the inhibition of growth at 10 µM [1] was 97.4%, the inhibition of growth at 10 µM [2] was 67.4% and the inhibition of growth at 10 µM [3] was 21.4%. For the same molecule, the inhibition of growth at 10 µM [4] was 32.1%, the inhibition of growth at 10 µM [6] was 34% and the inhibition of growth at 10 µM [7] was under 20%. The inhibition of growth at 10 µM [8] was 33.9%, the inhibition of growth at 10 µM [9] was 28.9% and the inhibition of growth at 10 µM [11] was 21.9%. It also gave an inhibition of growth at 10 µM [12] of under 20%, an inhibition of growth at 10 µM [13] of 24% and an inhibition of growth at 10 µM [14] of 44.7%. For the same molecule, the inhibition of growth at 10 µM [15] was under 20%, the inhibition of growth at 10 µM [17] was 35.5% and the inhibition of growth at 10 µM [18] was 29.6%. It also gave an inhibition of growth at 10 µM [19] of under 20%, an inhibition of growth at 10 µM [20] of 24.3% and an inhibition of growth at 10 µM [22] of under 20%. It also gave an inhibition of growth at 10 µM [25] of 40.5%, an inhibition of growth at 10 µM [26] of 27.9% and an inhibition of growth at 10 µM [27] of 43.8%. It also gave an inhibition of growth at 10 µM [28] of under 20%, an inhibition of growth at 10 µM [29] of under 20% and an inhibition of growth at 10 µM [34] of 24.1%. For the same molecule, the inhibition of growth at 10 µM [32] was under 20% and the inhibition of growth at 10 µM [33] was under 20%.
